Data published in ChEMBL document CHEMBL1143542, “Structure-activity relationships of bivalent aminoglycosides and evaluation of their microbiological activities” (2005).
≈ marks a conversion by molar mass, not a printed value.

Key:
Pseudomonas aeruginosa [1] = test: In vitro minimum inhibitory concentration against Pseudomonas aeruginosa PAO-1 Minimum inhibitory concentration against Pseudomonas aeruginosa PAO-1; type: functional
How it was run: (§1)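 Broth microdilution following CLSI M100-S12. Stocks were 10 mg/mL in water, diluted in Mueller–Hinton broth to a top level of 128, then serially 2-fold in plates. Bacteria in cation-adjusted Mueller–Hinton broth were mixed 1:1 with drug and incubated 16–20 h at 35 °C. MIC was the lowest concentration with no visible growth. Run in duplicate with no-antibiotic and no-inoculum (sterility) controls.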

Enterococcus faecalis = test: In vitro minimum inhibitory concentration against Enterococcus faecalis 29212; type: functional; how it was run: as §1
Escherichia coli = test: In vitro minimum inhibitory concentration against Escherichia coli ATCC 25922; type: functional; how it was run: as §1
Staphylococcus aureus [2] = test: In vitro minimum inhibitory concentration against Staphylococcus aureus ATCC 29213; type: functional; how it was run: as §1
Staphylococcus aureus [3] = test: In vitro minimum inhibitory concentration against Staphylococcus aureus MRSA 3359; type: functional; how it was run: as §1
Pseudomonas aeruginosa [4] = test: In vitro minimum inhibitory concentration against Pseudomonas aeruginosa ATCC 27853; type: functional; how it was run: as §1
Pseudomonas aeruginosa [5] = test: In vitro minimum inhibitory concentration against Pseudomonas aeruginosa PAO-1; type: functional; how it was run: as §1
Pseudomonas aeruginosa [6] = test: Susceptibility testing against Pseudomonas aeruginosa PAE_NUH21; S=Susceptible; type: functional, organism-based
How it was run: (§2)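 Disk diffusion susceptibility profiling against a panel of empirically used antipseudomonal antibiotics. Each strain was categorised as susceptible (S) or intermediate (I).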

Pseudomonas aeruginosa [7] = test: Susceptibility testing against Pseudomonas aeruginosa PAE_NUH02; R=Resistant; type: functional, organism-based
How it was run: (§3)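 Disk diffusion susceptibility profiling of P. aeruginosa reference and clinical isolates against empirically used antipseudomonal antibiotics. Each isolate was categorised as susceptible, intermediate or resistant.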

Pseudomonas aeruginosa [8] = test: Susceptibility testing against Pseudomonas aeruginosa PAE_NUH06; R=Resistant; type: functional, organism-based; how it was run: as §3
Pseudomonas aeruginosa [9] = test: Susceptibility testing against Pseudomonas aeruginosa ATCC 27853; S=Susceptible; type: functional, organism-based; how it was run: as §2
Pseudomonas aeruginosa [10] = test: Susceptibility testing against Pseudomonas aeruginosa PAE_NUH20; S=Susceptible; type: functional, organism-based; how it was run: as §2
Pseudomonas aeruginosa [11] = test: Susceptibility testing against Pseudomonas aeruginosa PAE_NUH05; R=Resistant; type: functional, organism-based; how it was run: as §3
Pseudomonas aeruginosa [12] = test: Susceptibility testing against Pseudomonas aeruginosa PAE_NUH22; S=Susceptible; type: functional, organism-based; how it was run: as §2
Pseudomonas aeruginosa [13] = test: Susceptibility testing against Pseudomonas aeruginosa PAE_NUH07; S=Susceptible; type: functional, organism-based; how it was run: as §2
Pseudomonas aeruginosa [14] = test: Susceptibility testing against Pseudomonas aeruginosa PAE_NUH18; S=Susceptible; type: functional, organism-based; how it was run: as §2
Pseudomonas aeruginosa [15] = test: Susceptibility testing against Pseudomonas aeruginosa PAE_NUH25; S=Susceptible; type: functional, organism-based; how it was run: as §2
Pseudomonas aeruginosa [16] = test: Susceptibility testing against Pseudomonas aeruginosa PAE_NUH04; R=Resistant; type: functional, organism-based; how it was run: as §3
Pseudomonas aeruginosa [17] = test: Susceptibility testing against Pseudomonas aeruginosa PAE_NUH01; R=Resistant; type: functional, organism-based; how it was run: as §3
Pseudomonas aeruginosa [18] = test: Susceptibility testing against Pseudomonas aeruginosa PAE_NUH19; S=Susceptible; type: functional, organism-based; how it was run: as §2
Pseudomonas aeruginosa [19] = test: Susceptibility testing against Pseudomonas aeruginosa PAE_NUH23; S=Susceptible; type: functional, organism-based; how it was run: as §2
Pseudomonas aeruginosa [20] = test: Susceptibility testing against Pseudomonas aeruginosa PAE_NUH17; S=Susceptible; type: functional, organism-based; how it was run: as §2
Pseudomonas aeruginosa [21] = test: Susceptibility testing against Pseudomonas aeruginosa PAE_NUH24; S=Susceptible; type: functional, organism-based; how it was run: as §2
Pseudomonas aeruginosa [22] = test: Susceptibility testing against Pseudomonas aeruginosa PAE_NUH03; R=Resistant; type: functional, organism-based; how it was run: as §3

Row | MIC (Pseudomonas aeruginosa [1]) | MIC (Enterococcus faecalis) | MIC (Escherichia coli) | MIC (Staphylococcus aureus [2]) | MIC (Staphylococcus aureus [3]) | MIC (Pseudomonas aeruginosa [4]) | MIC (Pseudomonas aeruginosa [5]) | Structure (SMILES) | further results
1 | 2 µg/mL (≈ 2.38 µM) | 32 µg/mL (≈ 38.1 µM) | 4 µg/mL (≈ 4.77 µM) | 0.5 µg/mL (≈ 0.596 µM) | 16 µg/mL (≈ 19.1 µM) | 2 µg/mL (≈ 2.38 µM) | – | NC[C@@H]1C[C@H](O)[C@@H](N)[C@H](O[C@H]2[C@H](O)[C@@H](OC[C@@H](O)CN[C@H]3CC[C@H](NC[C@@H](O)CO[C@@H]4[C@@H](O)[C@H](O[C@H]5O[C@H](CN)[C@@H](O)C[C@H]5N)[C@@H](N)C[C@H]4N)CC3)[C@H](N)C[C@@H]2N)O1 | –
2 | – | > 50 µg/mL | > 50 µg/mL | > 50 µg/mL | > 50 µg/mL | > 50 µg/mL | > 50 µg/mL | CCN(CCN(CC)C[C@@H](O)CO[C@@H]1[C@@H](O)[C@H](N)C[C@H](N)[C@H]1O[C@H]1O[C@H](CN)[C@@H](O)[C@H](O)[C@H]1N)C[C@@H](O)CO[C@@H]1[C@@H](O)[C@H](N)C[C@H](N)[C@H]1O[C@H]1O[C@H](CN)[C@@H](O)[C@H](O)[C@H]1N | –
3 | 16 µg/mL (≈ 18.7 µM) | > 50 µg/mL | 16 µg/mL (≈ 18.7 µM) | 2 µg/mL (≈ 2.33 µM) | 32 µg/mL (≈ 37.3 µM) | 16 µg/mL (≈ 18.7 µM) | – | CN(CCCCN(C)C[C@@H](O)CO[C@@H]1[C@@H](O)[C@H](N)C[C@H](N)[C@H]1O[C@H]1O[C@H](CN)[C@@H](O)C[C@H]1N)C[C@H](O)CO[C@@H]1[C@@H](O)[C@H](N)C[C@H](N)[C@H]1O[C@H]1O[C@H](CN)[C@@H](O)[C@H](O)[C@H]1N | –
4 | – | > 50 µg/mL | 50 µg/mL (≈ 58.3 µM) | 12.5 µg/mL (≈ 14.6 µM) | > 50 µg/mL | 12.5 µg/mL (≈ 14.6 µM) | 50 µg/mL (≈ 58.3 µM) | NC[C@H]1O[C@H](O[C@H]2[C@H](OC[C@H](O)CN3CCCN(C[C@@H](O)CO[C@@H]4[C@@H](O)[C@H](N)C[C@H](N)[C@H]4O[C@H]4O[C@H](CN)[C@@H](O)[C@H](O)[C@H]4N)CC3)[C@@H](O)[C@H](N)C[C@@H]2N)[C@H](N)[C@@H](O)[C@@H]1O | –
5 | > 50 µg/mL | > 50 µg/mL | > 50 µg/mL | > 50 µg/mL | > 50 µg/mL | > 50 µg/mL | – | NC[C@H]1O[C@H](O[C@H]2[C@H](OC[C@H](O)CNCCCNCCNC[C@@H](O)CO[C@@H]3[C@@H](O)[C@H](N)C[C@H](N)[C@H]3O[C@H]3O[C@H](CN)[C@@H](O)[C@H](O)[C@H]3N)[C@@H](O)[C@H](N)C[C@@H]2N)[C@H](N)[C@@H](O)[C@@H]1O | –
6 | – | > 50 µg/mL | 25 µg/mL (≈ 28.7 µM) | 50 µg/mL (≈ 57.4 µM) | 50 µg/mL (≈ 57.4 µM) | 1.6 µg/mL (≈ 1.84 µM) | – | NC[C@H]1O[C@H](O[C@H]2[C@H](OC[C@H](O)CN[C@H]3CC[C@H](NC[C@@H](O)CO[C@@H]4[C@@H](O)[C@H](N)C[C@H](N)[C@H]4O[C@H]4O[C@H](CN)[C@@H](O)[C@H](O)[C@H]4N)CC3)[C@@H](O)[C@H](N)C[C@@H]2N)[C@H](N)[C@@H](O)[C@@H]1O | –
7 | – | > 50 µg/mL | 12.5 µg/mL (≈ 14.1 µM) | 3.1 µg/mL (≈ 3.49 µM) | 50 µg/mL (≈ 56.4 µM) | 6.3 µg/mL (≈ 7.1 µM) | 6.3 µg/mL (≈ 7.1 µM) | CCN(CCCN(CC)C[C@@H](O)CO[C@@H]1[C@@H](O)[C@H](N)C[C@H](N)[C@H]1O[C@H]1O[C@H](CN)[C@@H](O)[C@H](O)[C@H]1N)C[C@@H](O)CO[C@@H]1[C@@H](O)[C@H](N)C[C@H](N)[C@H]1O[C@H]1O[C@H](CN)[C@@H](O)[C@H](O)[C@H]1N | –
8 | 4 µg/mL (≈ 4.83 µM) | 32 µg/mL (≈ 38.6 µM) | 16 µg/mL (≈ 19.3 µM) | 2 µg/mL (≈ 2.41 µM) | 16 µg/mL (≈ 19.3 µM) | 4 µg/mL (≈ 4.83 µM) | – | NC[C@H]1O[C@H](O[C@H]2[C@H](OC[C@@H](O)CNCCCCNC[C@@H](O)CO[C@@H]3[C@@H](O)[C@H](N)C[C@H](N)[C@H]3O[C@H]3O[C@H](CN)[C@@H](O)C[C@H]3N)[C@@H](O)[C@H](N)C[C@@H]2N)[C@H](N)[C@@H](O)[C@@H]1O | –
9 | – | – | – | – | – | – | – | NCC[C@H](O)C(=O)N[C@@H]1C[C@H](N)[C@@H](O[C@H]2O[C@H](CN)[C@@H](O)[C@H](O)[C@H]2O)[C@H](O)[C@H]1O[C@H]1O[C@H](CO)[C@@H](O)[C@H](N)[C@H]1O | Activity (Pseudomonas aeruginosa [6]): Susceptible; Activity (Pseudomonas aeruginosa [7]): Resistant; Activity (Pseudomonas aeruginosa [8]): Resistant; Activity (Pseudomonas aeruginosa [9]): Susceptible; Activity (Pseudomonas aeruginosa [10]): Susceptible; Activity (Pseudomonas aeruginosa [11]): Resistant; Activity (Pseudomonas aeruginosa [12]): Susceptible; Activity (Pseudomonas aeruginosa [13]): Susceptible; Activity (Pseudomonas aeruginosa [14]): Susceptible; Activity (Pseudomonas aeruginosa [15]): Susceptible; Activity (Pseudomonas aeruginosa [16]): Resistant; Activity (Pseudomonas aeruginosa [17]): Resistant; Activity (Pseudomonas aeruginosa [18]): Susceptible; Activity (Pseudomonas aeruginosa [19]): Susceptible; Activity (Pseudomonas aeruginosa [20]): Susceptible; Activity (Pseudomonas aeruginosa [21]): Susceptible; Activity (Pseudomonas aeruginosa [22]): Resistant
